Reference: ChEMBL document CHEMBL1122900, “Effects of alkyl and aryl substitution on the myocardial specificity of radioiodinated phosphonium, arsonium, and ammonium cations” (J Med Chem, 1985)

Columns and labels:
Rattus norvegicus [1] = assay: Evaluated for the distribution of radioactivity in tissues of female Fischer rats liver after 5 minutes intravenous administration; dose/g, range 4.12-6.30; format: ADME, organism-based; details: in vivo
Summary of the method: (§1)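 Female Fischer 344 rats (10-12 weeks, 170-200 g), fed ad libitum, got a single iv tail-vein injection under ether anaesthesia of the 125I-labelled cation (2.85-8.38 μCi). The tracer was dissolved in Me2SO, diluted with saline to 1% Me2SO and filtered. At the set times rats were killed by cervical fracture and blood taken by cardiac puncture. Organs were rinsed, blotted, weighed and gamma-counted against injectate standards. Results are %dose/g, mean and range, n=5. Thyroid weight was taken as 7.5 mg/100 g body weight.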

Rattus norvegicus [2] = assay: Evaluated for the distribution of radioactivity in tissues of female Fischer rats blood after 30 minutes intravenous administration; dose/g, range 0.07-0.09; format: ADME, organism-based; details: in vivo, 0.5 h
Rattus norvegicus [3] = assay: Evaluated for the distribution of radioactivity in tissues of female Fischer rats lungs after 60 minutes intravenous administration; dose/g, range 0.28-0.33; format: ADME, organism-based, Lung; details: in vivo, 1 h; summary of the method: as §1
Rattus norvegicus [4] = assay: Evaluated for the distribution of radioactivity in tissues of female Fischer rats lungs after 5 minutes intravenous administration; dose/g, range 0.51-0.66; format: ADME, organism-based, Lung; details: in vivo; summary of the method: as §1
Rattus norvegicus [5] = assay: Evaluated for the distribution of radioactivity in tissues of female Fischer rats blood after 5 minutes intravenous administration; dose/g, range 0.10-0.14; format: ADME, organism-based; details: in vivo
Rattus norvegicus [6] = assay: Evaluated for the distribution of radioactivity in tissues of female Fischer rats kidneys after 5 minutes intravenous administration; dose/g, range 4.78-9.72; format: ADME, organism-based, Kidney; details: in vivo
Rattus norvegicus [7] = assay: Evaluated for the distribution of radioactivity in tissues of female Fischer rats heart after 30 minutes intravenous administration; dose/g, range 0.95-1.44; format: ADME, organism-based; details: in vivo, 0.5 h
Rattus norvegicus [8] = assay: Evaluated for the distribution of radioactivity in tissues of female Fischer rats thyroid after 5 minutes intravenous administration; dose/g, range 5-8; format: ADME, organism-based, Thyroid gland; details: in vivo; summary of the method: as §1
Rattus norvegicus [9] = assay: Evaluated for the distribution of radioactivity in tissues of female Fischer rats blood after 60 minutes intravenous administration; dose/g, range 0.08-0.09; format: ADME, organism-based; details: in vivo, 1 h
Rattus norvegicus [10] = assay: Evaluated for the distribution of radioactivity in tissues of female Fischer rats lungs after 30 minutes intravenous administration.; dose/g, range 0.34-0.47; format: ADME, organism-based, Lung; details: in vivo, 0.5 h; summary of the method: as §1
Rattus norvegicus [11] = assay: Evaluated for the distribution of radioactivity in tissues of female Fischer rats liver after 60 minutes intravenous administration; dose/g, range 1.08-2.31; format: ADME, organism-based; details: in vivo, 1 h; summary of the method: as §1
Rattus norvegicus [12] = assay: Evaluated for the distribution of radioactivity in tissues of female Fischer rats heart after 60 minutes intravenous administration; dose/g, range 1.05-1.57; format: ADME, organism-based; details: in vivo, 1 h
Rattus norvegicus [13] = assay: Evaluated for the distribution of radioactivity in tissues of female Fischer rats kidneys after 30 minutes intravenous administration; dose/g, range 0.24-0.31; format: ADME, organism-based, Kidney; details: in vivo, 0.5 h
Rattus norvegicus [14] = assay: Evaluated for the distribution of radioactivity in tissues of female Fischer rats liver after 30 minutes intravenous administration; dose/g, range 2.30-3.12; format: ADME, organism-based; details: in vivo, 0.5 h
Rattus norvegicus [15] = assay: Evaluated for the distribution of radioactivity in tissues of female Fischer rats heart after 5 minutes intravenous administration; dose/g, range 0.90-1.46; format: ADME, organism-based; details: in vivo
Rattus norvegicus [16] = assay: Evaluated for the distribution of radioactivity in tissues of female Fischer rats thyroid after 60 minutes intravenous administration; dose/g, range 5-12; format: ADME, organism-based, Thyroid gland; details: in vivo, 1 h; summary of the method: as §1
Rattus norvegicus [17] = assay: Evaluated for the distribution of radioactivity in tissues of female Fischer rats kidneys after 60 minutes intravenous administration; dose/g, range 0.17-0.25; format: ADME, organism-based, Kidney; details: in vivo, 1 h
Rattus norvegicus [18] = assay: Evaluated for the distribution of radioactivity in tissues of female Fischer rats thyroid after 30 minutes intravenous administration; dose/g, range 4-7; format: ADME, organism-based, Thyroid gland; details: in vivo, 0.5 h; summary of the method: as §1
Rattus norvegicus [19] = assay: Evaluated for the distribution of radioactivity in tissues of female Fischer rats liver after 30 minutes intravenous administration; dose/g, range 0.55-0.71; format: ADME, organism-based; details: in vivo, 0.5 h
Rattus norvegicus [20] = assay: Evaluated for the distribution of radioactivity in tissues of female Fischer rats thyroid after 5 minutes intravenous administration; dose/g, range 26-49; format: ADME, organism-based, Thyroid gland; details: in vivo
Rattus norvegicus [21] = assay: Evaluated for the distribution of radioactivity in tissues of female Fischer rats heart after 60 minutes intravenous administration; dose/g, range 3.51-5.44; format: ADME, organism-based; details: in vivo, 1 h
Rattus norvegicus [22] = assay: Evaluated for the distribution of radioactivity in tissues of female Fischer rats liver after 5 minutes intravenous administration; dose/g, range 1.04-2.56; format: ADME, organism-based; details: in vivo
Rattus norvegicus [23] = assay: Evaluated for the distribution of radioactivity in tissues of female Fischer rats kidneys after 5 minutes intravenous administration; dose/g, range 1.04-2.56; format: ADME, organism-based, Kidney; details: in vivo
Rattus norvegicus [24] = assay: Evaluated for the distribution of radioactivity in tissues of female Fischer rats lungs after 60 minutes intravenous administration; dose/g, range 1.07-1.26; format: ADME, organism-based, Lung; details: in vivo, 1 h; summary of the method: as §1
Rattus norvegicus [25] = assay: Evaluated for the distribution of radioactivity in tissues of female Fischer rats blood after 5 minutes intravenous administration; dose/g, range 0.27-0.33; format: ADME, organism-based; details: in vivo
Rattus norvegicus [26] = assay: Evaluated for the distribution of radioactivity in tissues of female Fischer rats thyroid after 60 minutes intravenous administration; dose/g, range 26-42; format: ADME, organism-based, Thyroid gland; details: in vivo, 1 h; summary of the method: as §1
Rattus norvegicus [27] = assay: Evaluated for the distribution of radioactivity in tissues of female Fischer rats thyroid after 30 minutes intravenous administration; dose/g, range 26-40; format: ADME, organism-based, Thyroid gland; details: in vivo, 0.5 h
Rattus norvegicus [28] = assay: Evaluated for the distribution of radioactivity in tissues of female Fischer rats kidneys after 60 minutes intravenous administration; dose/g, range 5.67-8.41; format: ADME, organism-based, Kidney; details: in vivo, 1 h
Rattus norvegicus [29] = assay: Evaluated for the distribution of radioactivity in tissues of female Fischer rats blood after 60 minutes intravenous administration; dose/g, range 0.12-0.14; format: ADME, organism-based; details: in vivo, 1 h
Rattus norvegicus [30] = assay: Evaluated for the distribution of radioactivity in tissues of female Fischer rats lungs after 30 minutes intravenous administration; dose/g, range 0.91-1.74; format: ADME, organism-based, Lung; details: in vivo, 0.5 h
Rattus norvegicus [31] = assay: Evaluated for the distribution of radioactivity in tissues of female Fischer rats liver after 60 minutes intravenous administration; dose/g, range 0.44-0.54; format: ADME, organism-based; details: in vivo, 1 h; summary of the method: as §1
Rattus norvegicus [32] = assay: Evaluated for the distribution of radioactivity in tissues of female Fischer rats kidneys after 30 minutes intravenous administration; dose/g, range 8.28-10.72; format: ADME, organism-based, Kidney; details: in vivo, 0.5 h
Rattus norvegicus [33] = assay: Evaluated for the distribution of radioactivity in tissues of female Fischer rats blood after 30 minutes intravenous administration; dose/g, range 0.10-0.13; format: ADME, organism-based; details: in vivo, 0.5 h
Rattus norvegicus [34] = assay: Evaluated for the distribution of radioactivity in tissues of female Fischer rats lungs after 5 minutes intravenous administration; dose/g, range 1.41-2.17; format: ADME, organism-based, Lung; details: in vivo
Rattus norvegicus [35] = assay: Evaluated for the distribution of radioactivity in tissues of female Fischer rats heart after 5 minutes intravenous administration; dose/g, range 3.80-5.74; format: ADME, organism-based; details: in vivo
Rattus norvegicus [36] = assay: Evaluated for the distribution of radioactivity in tissues of female Fischer rats heart after 30 minutes intravenous administration; dose/g, range 3.17-4.70; format: ADME, organism-based; details: in vivo, 0.5 h

CC[N+](CC)(CC)CCC/C=C/I.[I-]
Distribution (Rattus norvegicus [1]): 5.16% | Distribution (Rattus norvegicus [2]): 0.08% | Distribution (Rattus norvegicus [3]): 0.29% | Distribution (Rattus norvegicus [4]): 0.57% | Distribution (Rattus norvegicus [5]): 0.12% | Distribution (Rattus norvegicus [6]): 7.46% | Distribution (Rattus norvegicus [7]): 1.11% | Distribution (Rattus norvegicus [8]): 6% | Distribution (Rattus norvegicus [9]): 0.09% | Distribution (Rattus norvegicus [10]): 0.39% | Distribution (Rattus norvegicus [11]): 1.55% | Distribution (Rattus norvegicus [12]): 1.21% | Distribution (Rattus norvegicus [13]): 0.27% | Distribution (Rattus norvegicus [14]): 2.76% | Distribution (Rattus norvegicus [15]): 1.12% | Distribution (Rattus norvegicus [16]): 9% | Distribution (Rattus norvegicus [17]): 0.21% | Distribution (Rattus norvegicus [18]): 5%

I/C=C/CCC[P+](c1ccccc1)(c1ccccc1)c1ccccc1.[I-]
Distribution (Rattus norvegicus [19]): 0.62% | Distribution (Rattus norvegicus [20]): 37% | Distribution (Rattus norvegicus [21]): 4.19% | Distribution (Rattus norvegicus [22]): 1.48% | Distribution (Rattus norvegicus [23]): 1.48% | Distribution (Rattus norvegicus [24]): 1.18% | Distribution (Rattus norvegicus [25]): 0.29% | Distribution (Rattus norvegicus [26]): 33% | Distribution (Rattus norvegicus [27]): 31% | Distribution (Rattus norvegicus [28]): 6.8% | Distribution (Rattus norvegicus [29]): 0.14% | Distribution (Rattus norvegicus [30]): 1.28% | Distribution (Rattus norvegicus [31]): 0.49% | Distribution (Rattus norvegicus [32]): 9.36% | Distribution (Rattus norvegicus [33]): 0.12% | Distribution (Rattus norvegicus [34]): 1.72% | Distribution (Rattus norvegicus [35]): 4.4% | Distribution (Rattus norvegicus [36]): 3.99%
